{"source": "ChEMBL document CHEMBL1157638", "about": "“Fluorescent epigenetic small molecule induces expression of the tumor suppressor ras-association domain family 1A and inhibits human prostate xenograft” (J Med Chem, 2010)", "format_in_all_cases": "functional", "key": {"SF-295": {"system": "SF-295", "assay": "Growth inhibition of human SF295 cells"}, "CCRF-CEM [1]": {"system": "CCRF-CEM", "assay": "Growth inhibition of human CCRF-CEM cells assessed as cell growth at 10 uM relative to untreated control", "settings": "read-out: Activity"}, "TK-10": {"system": "TK-10", "assay": "Growth inhibition of human TK10 cells assessed as cell growth at 1 uM relative to untreated control", "settings": "read-out: Activity"}, "CCRF-CEM [2]": {"system": "CCRF-CEM", "assay": "Growth inhibition of human CCRF-CEM cells assessed as cell growth at 10 nM relative to untreated control", "settings": "read-out: Activity"}, "786-0 [3]": {"system": "786-0", "assay": "Growth inhibition of human 786-0 cells assessed as cell growth at 100 nM relative to untreated control", "settings": "read-out: Activity"}, "ACHN": {"system": "ACHN", "assay": "Growth inhibition of human ACHN cells assessed as cell growth at 1 nM relative to untreated control", "settings": "read-out: Activity"}, "HOP-62": {"system": "HOP-62", "assay": "Growth inhibition of human HOP62 cells assessed as cell growth at 1 nM relative to untreated control", "settings": "read-out: Activity", "how_it_was_run": "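Run externally at the National Cancer Institute as a 59-cell-line panel screen, with concentrations up to 100 μM. Growth was scored relative to control, where negative growth or total cell kill was possible. Data are in the Supporting Information.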"}, "786-0 [4]": {"system": "786-0", "assay": "Growth inhibition of human 786-0 cells"}, "[5]": {"settings": "read-out: LC50 (the source's name)"}}}
{"smiles": "COc1ccc2c(c1)[nH]c1c(C)c(OS(=O)(=O)c3cccc4c(N(C)C)cccc34)ccc12", "values": [{"measurement": "GI50", "setting": "SF-295", "result": 3.4, "unit": "µM"}, {"measurement": "TGI", "setting": "SF-295", "result": "> 100", "unit": "µM"}, {"measurement": "CC50", "setting": "SF-295; [5]", "result": "> 100", "unit": "µM"}, {"measurement": "growth at 10 µM", "setting": "CCRF-CEM [1]", "result": 1, "unit": "%"}, {"measurement": "growth at 1 µM", "setting": "TK-10", "result": 48, "unit": "%"}, {"measurement": "growth at 0.01 µM", "setting": "CCRF-CEM [2]", "result": 92, "unit": "%"}, {"measurement": "growth at 0.1 µM", "setting": "786-0 [3]", "result": 105, "unit": "%"}, {"measurement": "growth at 0.001 µM", "setting": "ACHN", "result": 100, "unit": "%"}, {"measurement": "growth at 0.001 µM", "setting": "HOP-62", "result": 101, "unit": "%"}, {"measurement": "GI50", "setting": "786-0 [4]", "result": 5.42, "unit": "µM"}, {"measurement": "TGI", "setting": "786-0 [4]", "result": "> 100", "unit": "µM"}, {"measurement": "CC50", "setting": "786-0 [4]; [5]", "result": "> 100", "unit": "µM"}]}
